Legend:
Mus musculus [1] = experiment: Antidepressant activity was measured by the inhibition of tetrabenazine ptosis in mice after po administration.; assay type: functional
Procedure, shortened: (§1)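 Male Charles River CD-1 mice (20–30 g), groups of five, dosed orally with compound in distilled water plus a few drops of Tween 80. Tetrabenazine methanesulfonate was given at 40 mg/kg ip 60 min later. After another 30 min, ptosis was scored 0–2 (eyes open, half-open, closed). ED50 and 95% confidence intervals came from linear regression of the scores.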

Rattus norvegicus [2] = experiment: Antidepressant activity was measured by the potentiation of head twitching induced by 5-hydroxy-tryptophan in pargyline-pretreated rats after ip administration; assay type: functional
Procedure, shortened: (§2)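 Male Wistar rats (150–200 g), six per group (ten per dose in dose-range runs), received pargyline HCl 75 mg/kg sc 4 h before testing. Compound in distilled water plus Tween 80 was given ip 30 min before, then L-5-HTP 1.0 mg/kg ip. From 5 min after 5-HTP, rats were observed 15 min for head twitching with coarse tremors. Results are percent potentiation normalized to vehicle; ED50 with 95% limits by linear regression.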

Mus musculus [3] = experiment: Antidepressant activity was measured by the inhibition of tetrabenazine (TBZ) ptosis in mice after i.p. administration.; assay type: functional; settings: ip
Procedure, shortened: as §1, with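 “ip” for “orally”, “30” for “60”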

Mus musculus [4] = experiment: Antidepressant activity was measured by the inhibition of tetrabenazine (TBZ) ptosis in mice after po administration; assay type: functional; procedure, shortened: as §1
Mus musculus [5] = experiment: Antidepressant activity was measured by the inhibition of tetrabenazine (TBZ) ptosis in mice after ip administration; assay type: functional
Procedure, shortened: as §1, with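 “ip” for “orally”, “30” for “60”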

Rattus norvegicus [6] = experiment: Antidepressant activity was measured by the potentiation of head twitching induced by 5-hydroxy-tryptophan in pargyline-pretreated rats after ip administration; d= Seizures before 5-HTP dosing; assay type: functional, organism-based; procedure, shortened: as §2
Mus musculus [7] = experiment: Antidepressant activity was measured by the inhibition of tetrabenazine (TBZ) ptosis in mice after po administration […]; assay type: functional
Rattus norvegicus [8] = experiment: Antidepressant activity was measured by the potentiation of head twitching induced by 5-hydroxy-tryptophan in pargyline-pretreated rats after ip administration;d=Seizures before 5-HTP dosing; assay type: functional, organism-based; procedure, shortened: as §2
Rattus norvegicus [9] = experiment: Antidepressant activity was measured by the potentiation of head twitching induced by 5-hydroxy-tryptophan in pargyline-pretreated rats after po administration.

SMILES | ED50 (Mus musculus [1]) | ED50 (Rattus norvegicus [2]) | ED50 (Mus musculus [3]) | other results
CN1CCC2(CC1)SC(c1cccc(F)c1)c1ccccc12 (stereo not given) | 3.3 mg/kg | > 10 mg/kg | 0.83 mg/kg | –
CN(C)CCCN1c2ccccc2CCc2ccc(Cl)cc21 [CLOMIPRAMINE] | – | 3.1 mg/kg | – | ED50 (Mus musculus [4]): 3.5 mg/kg; ED50 (Mus musculus [5]): 0.73 mg/kg
Fc1ccc(C2SC3(CCNCC3)c3ccccc32)cc1 (stereo not given) | 2.1 mg/kg | 0.32 mg/kg | 0.67 mg/kg | –
CN1CCC2(CC1)SC(c1ccc(F)cc1)c1ccccc12 (stereo not given) | 3.1 mg/kg | 1.5 mg/kg | 1.4 mg/kg | –
CN1CCC2(CC1)SC(c1ccccc1)c1ccccc12 (stereo not given) | – | 3.4 mg/kg | – | ED50 (Mus musculus [4]): 4.6 mg/kg; ED50 (Mus musculus [5]): 2.5 mg/kg
CN1CCC2(CC1)SC(c1ccccc1)c1ccc(F)cc12 (stereo not given) | 2.8 mg/kg | > 10 mg/kg | 1.8 mg/kg | –
Br.CN1CCC2(CC1)SC(c1cccc(Cl)c1)c1ccccc12 (stereo not given) | 1.3 mg/kg | – | 0.9 mg/kg | ED50 (Rattus norvegicus [6]): Seizures before dosing
c1ccc(C2SC3(CCNCC3)c3ccccc32)cc1 (stereo not given) | – | 3 mg/kg | 1.1 mg/kg | ED50 (Mus musculus [7]): 1.1 mg/kg
Br.CN1CCC2(CC1)SC(c1ccc(Cl)cc1Cl)c1ccccc12 (stereo not given) | 3.8 mg/kg | 0.91 mg/kg | 1.6 mg/kg | –
Clc1ccc(C2SC3(CCNCC3)c3ccccc32)cc1Cl (stereo not given) | 0.82 mg/kg | 0.4 mg/kg | – | –
Br.Cc1cccc(C2SC3(CCN(C)CC3)c3ccccc32)c1 (stereo not given) | – | > 2 mg/kg | ~20 mg/kg | –
FC(F)(F)c1cccc(C2SC3(CCNCC3)c3ccccc32)c1 (stereo not given) | 1.7 mg/kg | – | 1.2 mg/kg | –
Clc1ccccc1C1SC2(CCNCC2)c2ccccc21 (stereo not given) | 2.2 mg/kg | 4.4 mg/kg | – | –
Clc1cccc(C2SC3(CCNCC3)c3ccccc32)c1 (stereo not given) | 1.8 mg/kg | – | 0.52 mg/kg | ED50 (Rattus norvegicus [8]): Seizures before dosing
Fc1ccccc1C1SC2(CCNCC2)c2ccccc21 (stereo not given) | 6.6 mg/kg | 3.9 mg/kg | 0.78 mg/kg | –
CN1CCC2(CC1)SC(c1cccc(C(F)(F)F)c1)c1ccccc12 (stereo not given) | 1.6 mg/kg | 0.52 mg/kg | 0.73 mg/kg | –

SMILES | ED50 (Mus musculus [1]) | ED50 (Rattus norvegicus [2]) | ED50 (Mus musculus [3]) | other results
CN1CCC2(CC1)SC(c1ccc(Cl)cc1)c1ccccc12 (stereo not given) | 1.4 mg/kg | 0.4 mg/kg | 1.3 mg/kg | –
CN1CCC2(CC1)SC(c1ccc(Cl)c(Cl)c1)c1ccccc12 (stereo not given) | 6.1 mg/kg | 0.58 mg/kg | 3.5 mg/kg | –
Br.CN1CCC2(CC1)SC(c1ccccc1F)c1ccccc12 (stereo not given) | 2.1 mg/kg | > 10 mg/kg | 3 mg/kg | –
Clc1ccc(C2SC3(CCNCC3)c3ccccc32)cc1 (stereo not given) | 1.6 mg/kg | 0.03 mg/kg | 2.1 mg/kg | ED50 (Rattus norvegicus [9]): 0.78 mg/kg
CN(C)CCC=C1c2ccccc2CCc2ccccc21 [AMITRIPTYLINE] | 7.8 mg/kg | 7.1 mg/kg | 1.5 mg/kg | –
Cc1ccccc1C1SC2(CCNCC2)c2ccccc21 (stereo not given) | 1.4 mg/kg | 2.8 mg/kg | – | –
CNCCC(Oc1ccc(C(F)(F)F)cc1)c1ccccc1 (stereo not given) [FLUOXETINE] | – | 0.6 mg/kg | – | –
Cc1cccc(C2SC3(CCNCC3)c3ccccc32)c1 (stereo not given) | 2.9 mg/kg | 0.71 mg/kg | 1.9 mg/kg | –
CN1CCC2(CC1)SC(c1ccccc1Cl)c1ccccc12 (stereo not given) | 3.6 mg/kg | 10.1 mg/kg | 0.6 mg/kg | –
Cc1ccccc1C1SC2(CCN(C)CC2)c2ccccc21 (stereo not given) | 1.3 mg/kg | > 10 mg/kg | 0.77 mg/kg | –
Clc1ccc(C2SC3(CCNCC3)c3ccccc32)c(Cl)c1 (stereo not given) | 3.8 mg/kg | 2.2 mg/kg | 2.4 mg/kg | –
Cc1ccc(C2SC3(CCNCC3)c3ccccc32)cc1 (stereo not given) | 3.6 mg/kg | 0.16 mg/kg | 0.69 mg/kg | –
Cc1ccc(C2SC3(CCN(C)CC3)c3ccccc32)cc1 (stereo not given) | – | 1 mg/kg | ~3 mg/kg | –
CNCCCN1c2ccccc2CCc2ccccc21 [DESIPRAMINE] | – | > 10 mg/kg | – | ED50 (Mus musculus [4]): 1.6 mg/kg; ED50 (Mus musculus [5]): 0.8 mg/kg
Fc1cccc(C2SC3(CCNCC3)c3ccccc32)c1 (stereo not given) | 3.1 mg/kg | 0.16 mg/kg | – | –
